Published values collected from several papers.
Protocols differ between the studies behind these lines.
Organism: Trypanosoma brucei
Read-out: parasite growth

NNC(=O)CN1C(=O)CNC2(C1=O)C1CC3CC(C1)CC2C3 (centres unmarked)
IC50 (pH 7.4, blood stage): 118000 nM

Nc1nc(N)c2nc(C(=O)NCc3ccccc3)cnc2n1
inhibition (resazurin; 10 µM, 72 h): 19%

Cc1ccc(C(=O)Nc2ccc(S(=O)(=O)O)c3cc(S(=O)(=O)O)cc(S(=O)(=O)O)c23)cc1NC(=O)c1cccc(NC(=O)Nc2cccc(C(=O)Nc3cc(C(=O)Nc4ccc(S(=O)(=O)O)c5cc(S(=O)(=O)O)cc(S(=O)(=O)O)c45)ccc3C)c2)c1
IC50 (resazurin; RHODESIENSE STIB900): 35 nM

N=C(N)c1ccc(OCCCCCOc2ccc(C(=N)N)cc2)cc1
EC50: 1.24 nM

OC(c1ccccc1)c1ccccc1
EC50: > 100000 nM

NC(=O)CN1C(=O)CNC2(C1=O)C1CC3CC(C1)CC2C3 (centres unmarked)
IC50 (pH 7.4, blood stage): 200000 nM

Cc1c2ccc(N(C)c3ccnc(Nc4cccc(S(N)(=O)=O)c4)n3)cc2nn1C
EC50: 5010 nM

Nc1nc(N)c2nc(CNc3cccc4ccccc34)cnc2n1
inhibition (resazurin; 10 µM, 72 h): 31%

Cc1ccc2nc(-c3ccc(F)c(F)c3)c(CN3CCC(Cc4ccccc4)CC3)n2c1
EC90 (48 h): 18100 nM

CCOC(=O)C1CCCN1C(=O)c1ccc(NCc2cnc3nc(N)nc(N)c3n2)cc1 (centres unmarked)
inhibition (resazurin; 10 µM, 72 h): 30%

COc1cc(Nc2nccc(Nc3ccc4c(C)n[nH]c4c3)n2)cc(OC)c1OC
EC50: 631 nM

Cc1ccc2nc(-c3ccc(Cl)cc3)cn2c1
EC50 (48 h): 10400 nM

O=C(Nc1ccnc(C(F)(F)F)c1)Nc1cccc2c1OC(F)(F)O2
IC50 (RHODESIENSE STIB900): 14000 nM

Clc1ccc2c(c1)N(CCCN1CCN(CCCc3ccccc3)CC1)c1ccccc1S2
EC50: 775 nM

C[C@@H](Oc1cc(-n2cnc3ccc(OCC4CCN(C)CC4)cc32)sc1C(N)=O)c1ccccc1Cl
EC50: 15.8 nM

Nc1nc(N)c2nc(CNc3ccc(C(=O)N4CCC(C(=O)O)CC4)cc3)cnc2n1
inhibition (resazurin; 10 µM, 72 h): 8%

Nc1nccc(C#Cc2cncnc2Nc2ccc(OCc3cccc(F)c3)c(Cl)c2)n1
EC50: 3160 nM

CCCOC(=O)C1CCN(C(=O)c2ccc(N(C)Cc3cnc4nc(N)nc(N)c4n3)cc2)CC1
inhibition (resazurin; 10 µM, 72 h): 51%

CC1CS(=O)(=O)CCN1/N=C/c1ccc([N+](=O)[O-])o1 (centres unmarked)
IC50: 3500 nM

Cc1ccc(C(=O)Nc2ccc(S(=O)(=O)O)c3cc(S(=O)(=O)O)cc(S(=O)(=O)O)c23)cc1NC(=O)c1cccc(NC(=O)Nc2cccc(C(=O)Nc3cc(C(=O)Nc4ccc(S(=O)(=O)O)c5cc(S(=O)(=O)O)cc(S(=O)(=O)O)c45)ccc3C)c2)c1
IC50 (resazurin): 60 nM

Nc1nc(N)c2nc(CNc3ccc(C(=O)c4ccccc4)cc3)cnc2n1
inhibition (resazurin; 10 µM, 72 h): 76%

COc1ccc(C(=O)Nc2ccc(NC(=N)N)c(OCc3cc(OC)ccc3OC)c2)cc1
IC50: 800 nM

COc1cc2c(cc1Nc1nc(N3CCc4ccccc43)c3cc[nH]c3n1)N(C(=O)CN(C)C)CC2
EC50: 100 nM

C#CCN(Cc1cnc2nc(N)nc(N)c2n1)c1ccc(C(=O)N2CCC(C(=O)OC)CC2)cc1
inhibition (resazurin; 10 µM, 72 h): 23%

[O-][S+]1CCN(Cc2ccc(-c3ccc4ncnc(Nc5ccc(OCc6ccccc6)c(Cl)c5)c4c3)o2)CC1
EC50: 631 nM

COc1ccc(Oc2ccc(CNCc3cnc4nc(N)nc(N)c4n3)cc2)cc1
inhibition (resazurin; 10 µM, 72 h): 31%

ClCCOC(c1ccccc1)c1ccccc1
EC50: 32100 nM

O=[N+]([O-])c1c(CS(=O)(=O)c2ccccc2)nc2c(-c3cccc(C(F)(F)F)c3)cc(Cl)cn12
IC50 (resazurin; trypomastigote): 40 to 160 nM

COc1cc(N2CCN(C(C)C)CC2)ccc1Nc1nc(Nc2ccc(F)cc2C(N)=O)c2cc[nH]c2n1
EC50: 200 nM

CN(C)CCCN1c2ccccc2Sc2ccc(Cl)cc21
EC50 (blood stage): 4210 nM

Cc1nn(C)c2cc(N(C)c3ccnc(Nc4cccc(S(N)(=O)=O)c4)n3)ccc12
EC50: 316 nM

Cc1ccc2nc(-c3ccc(F)c(F)c3)c(CN3CCN(C4CCCCC4)CC3)n2c1
EC50 (48 h): > 20000 nM
